Experiments:
COLO 205 = assay: Cytotoxicity against human COLO205 cells after 48 hrs by XTT assay; format: functional; details: COLO 205, 48 h
How it was run: (§1)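 Two-day XTT colorimetric assay run on COLO205 and KM12 in parallel. Cells kept in RPMI-1640 with phenol red, 2mM L-glutamine and 10% FBS at 37 °C, 5% CO₂, and discarded after 25 passages. For the assay, cells were harvested into phenol-red-free medium without antibiotics and plated at 5,000 cells/well. After 24 hrs of incubation, samples were added as eight 2-fold serial dilutions. Values are the average of at least two tests.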

KM12 = assay: Cytotoxicity against human KM12 cells after 48 hrs by XTT assay; format: functional; details: KM12, 48 h; how it was run: as §1

Structure (SMILES): CC1(C)CC[C@@H](OC(=O)/C=C/c2ccc(O)cc2)[C@]2(C)[C@@H]3C(=CC[C@@H]12)CO[C@@H]3O
- GI50 (COLO 205): 18 µM
- GI50 (KM12): 14 µM

Structure (SMILES): CC1(C)CC[C@@H](OC(=O)/C=C/c2ccc(O)cc2)[C@]2(C)[C@@H]3C(=CC[C@@]12O)CO[C@@H]3O
- GI50 (COLO 205): 29 µM
- GI50 (KM12): 25 µM

Structure (SMILES): CO[C@H]1O[C@H](OC)[C@H]2C1=CC[C@H]1C(C)(C)CC[C@@H](OC(=O)/C=C/c3ccc(O)cc3)[C@]21C
- GI50 (COLO 205): > 45 µM
- GI50 (KM12): > 45 µM

Structure (SMILES): CC1(C)CC[C@@H](OC(=O)/C=C/c2ccc(O)cc2)[C@]2(C)[C@@H](C=O)C(C=O)=CC[C@@H]12
- GI50 (COLO 205): 29 µM
- GI50 (KM12): 25 µM

Structure (SMILES): C=C(C)C1Cc2c(cc3c(c2O)C(=O)C[C@H](c2ccc(O)cc2)C3)O1 (stereo not given in full)
- GI50 (COLO 205): 35 µM
- GI50 (KM12): 29 µM

Structure (SMILES): COc1ccc([C@H]2CC(=O)c3c(cc4c(c3O)C=CC(C)(C)O4)C2)cc1O
- GI50 (COLO 205): 11 µM
- GI50 (KM12): 17 µM

Structure (SMILES): COc1cc(O)c2c(c1)C[C@@H](c1ccc(O)c(O)c1)CC2=O [CALOTHYRLONE A]
- GI50 (COLO 205): > 67 µM
- GI50 (KM12): > 67 µM

Structure (SMILES): CC1(C)CCC[C@]2(C)[C@H]3COC(=O)C3=CC[C@@H]12 [CINNAMOLIDE]
- GI50 (COLO 205): > 85 µM
- GI50 (KM12): > 85 µM

Structure (SMILES): C=C(C)C1Cc2c(cc3c(c2O)C(=O)C[C@H](c2ccc(O)c(O)c2)C3)O1 (stereo not given in full) [ISOZYGOLONE A]
- GI50 (COLO 205): 32 µM
- GI50 (KM12): 32 µM

Structure (SMILES): CC1(C)C=Cc2c(cc3c(c2O)C(=O)C[C@H](c2ccc(O)c(O)c2)C3)O1 [ZYGOLONE A]
- GI50 (COLO 205): 17 µM
- GI50 (KM12): 14 µM

Reference: ChEMBL document CHEMBL2331156, “Growth inhibition of human colon carcinoma cells by sesquiterpenoids and tetralones of Zygogynum calothyrsum” (2013)
